Data published in ChEMBL document CHEMBL4396895, “Identification and Optimization of Novel Cathepsin C Inhibitors Derived from EGFR Inhibitors” (J Med Chem, 2019).
Activity calls are given as the source filed them. No cut-off for these calls is given here.

Tests used:
[1] = AUC infinity in C57BL/6 mouse at 10 mg/kg, ip by LC-MS/MS analysis; type: ADME, organism-based; set-up: dose 10 mg/kg, route intraperitoneal, time infinity; settings: in vivo
Method in brief: (§1)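 Male C57BL/6 mice (n = 3) were dosed with a single IV dose of 2 mg/kg or an IP or PO dose of 10 mg/kg. Vehicle: 0.5% Methocel and 0.1% Tween-80 in citrate buffer, pH 3. Blood was drawn by eye puncture at several time points and analysed by LC-MS/MS. Parameters came from noncompartmental analysis of individual animals and are reported as means.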

[2] = test system: Mus musculus; assay: In vivo inhibition of CatC in C57BL/6 mouse blood at 20 mg/kg, po single dose using Gly-Phe-AFC as substrate measured 8 hrs post dose for up to 90 mins by fluorescence assay relative to control; settings: C57BL/6, Blood
[3] = test system: Mus musculus; assay: In vivo inhibition of CatC in po dosed C57BL/6 mouse blood assessed as reduction in CatG activation administered twice daily for 6 days using N-succinyl-Ala-Ala-Pro-Phe-pNA as substrate measured up to 90 mins by fluorescence assay; type: functional, organism-based
Method in brief: (§2)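 C57BL/6 mice (20−25 g; n = 10 per group) received oral doses twice daily at 6.7, 20 or 60 mg/kg for 6 days. The vehicle group got 0.5% Methocel and 0.1% Tween-80 in 100 mM citrate buffer, pH 3. Blood was drawn by eye puncture 14 h after the last dose. Bone marrow was flushed from femurs and tibias with ice-cold RPMI 1640. Cells were lysed in 50 mM Tris pH 7.4, 750 mM NaCl, 1% Triton X-100, sonicated on ice and stored at −80 °C. Lysates were diluted by protein content, with blood diluted 5-fold more than marrow. Kinetics were followed for up to 90 min. Results are % of the vehicle mean.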

[4] = Bioavailability in C57BL/6 mouse at 10 mg/kg, ip by LC-MS/MS analysis; type: ADME, organism-based; settings: in vivo; method in brief: as §1
[5] = biological target: T1, Cytochrome P450 1A2 (Homo sapiens, UniProt P05177); assay: Inhibition of CYP1A2 (unknown origin); type: ADME
T1 sequence (P05177 whole entry): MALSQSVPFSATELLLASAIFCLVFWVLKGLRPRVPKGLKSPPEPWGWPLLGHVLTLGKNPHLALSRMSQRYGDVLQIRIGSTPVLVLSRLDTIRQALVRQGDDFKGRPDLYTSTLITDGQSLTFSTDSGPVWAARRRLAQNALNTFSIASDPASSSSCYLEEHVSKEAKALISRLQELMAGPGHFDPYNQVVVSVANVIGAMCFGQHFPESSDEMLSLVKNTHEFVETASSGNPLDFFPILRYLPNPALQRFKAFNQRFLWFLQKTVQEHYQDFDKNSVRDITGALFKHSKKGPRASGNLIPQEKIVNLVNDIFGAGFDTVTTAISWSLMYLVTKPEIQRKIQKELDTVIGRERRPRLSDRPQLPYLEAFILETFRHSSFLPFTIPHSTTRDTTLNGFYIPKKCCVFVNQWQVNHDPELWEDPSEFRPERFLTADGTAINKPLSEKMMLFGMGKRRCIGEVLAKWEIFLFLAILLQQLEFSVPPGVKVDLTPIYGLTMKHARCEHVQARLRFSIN
Method in brief: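 Tested against recombinant human cytochrome P450 isoforms 1A2, 2D6, 3A4, 2C9 and 2C19.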

[6] = Intrinsic clearance in human liver microsomes assessed per mg protein measured after 60 mins in presence of NADPH by LC-MS/MS analysis; type: ADME, Microsome; settings: read-out: CLH
[7] = Cmax in C57BL/6 mouse at 10 mg/kg, ip by LC-MS/MS analysis; type: ADME, organism-based; set-up: dose 10 mg/kg, route intraperitoneal; settings: in vivo; method in brief: as §1
[8] = Intrinsic clearance in rat liver microsomes assessed per mg protein measured after 60 mins in presence of NADPH by LC-MS/MS analysis; type: ADME, Microsome; settings: read-out: CLH
[9] = biological target: Cathepsin B (Homo sapiens, UniProt P07858); assay: Inhibition of recombinant human C-terminal polyhistidine-tagged cathepsin B (Arg18 to Ile339 residues) expressed in HEK293 cells using Z-Leu-Arg-AMC as substrate preincubated for 30 mins followed by substrate addition and measured after 30 mins
Method in brief: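 Recombinant human cathepsin was preincubated with compound for 30 min at RT, then reacted with substrate for 30 min. CatB and CatL were read with Z-Leu-Arg-AMC (Ex 380/Em 460 nm). CatS was read with MCA-Arg-Pro-Lys-Pro-Val-Glu-Nva-Trp-Arg-Lys(DNP)-NH2 (Ex 320/Em 405 nm). E-64 served as inhibitor control.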

[10] = Half life in C57BL/6 mouse at 2 mg/kg, iv by LC-MS/MS analysis; type: ADME, organism-based; settings: in vivo; method in brief: as §1
[11] = Toxicity in C57BL/6 mouse at 60 mg/kg, po administered twice daily for 6 days; type: organism-based; settings: in vivo, 144 h
[12] = test system: Mus musculus; assay: In vivo inhibition of CatC in po dosed C57BL/6 mouse blood assessed as reduction in proteinase 3 activation administered twice daily for 6 days using aminobenzoyl-Val-Ala-Asp-Cys-Ala-Asp-Gln-ethylenediamine 2,4-dinitrophenyl as substrate measured up to 90 mins by fluorescence assay; type: functional, organism-based; method in brief: as §2
[13] = Half life in C57BL/6 mouse at 10 mg/kg, po by LC-MS/MS analysis; type: ADME, organism-based; settings: in vivo; method in brief: as §1
[14] = biological target: Epidermal growth factor receptor (Homo sapiens, UniProt P00533); assay: Inhibition of EGFR (unknown origin) up to 10 uM using biotin-labelled peptide as substrate preincubated for 2 hrs followed by substrate addition and measured after 30 mins by HTRF FRET assay
Epidermal growth factor receptor, sequence (P00533 whole entry): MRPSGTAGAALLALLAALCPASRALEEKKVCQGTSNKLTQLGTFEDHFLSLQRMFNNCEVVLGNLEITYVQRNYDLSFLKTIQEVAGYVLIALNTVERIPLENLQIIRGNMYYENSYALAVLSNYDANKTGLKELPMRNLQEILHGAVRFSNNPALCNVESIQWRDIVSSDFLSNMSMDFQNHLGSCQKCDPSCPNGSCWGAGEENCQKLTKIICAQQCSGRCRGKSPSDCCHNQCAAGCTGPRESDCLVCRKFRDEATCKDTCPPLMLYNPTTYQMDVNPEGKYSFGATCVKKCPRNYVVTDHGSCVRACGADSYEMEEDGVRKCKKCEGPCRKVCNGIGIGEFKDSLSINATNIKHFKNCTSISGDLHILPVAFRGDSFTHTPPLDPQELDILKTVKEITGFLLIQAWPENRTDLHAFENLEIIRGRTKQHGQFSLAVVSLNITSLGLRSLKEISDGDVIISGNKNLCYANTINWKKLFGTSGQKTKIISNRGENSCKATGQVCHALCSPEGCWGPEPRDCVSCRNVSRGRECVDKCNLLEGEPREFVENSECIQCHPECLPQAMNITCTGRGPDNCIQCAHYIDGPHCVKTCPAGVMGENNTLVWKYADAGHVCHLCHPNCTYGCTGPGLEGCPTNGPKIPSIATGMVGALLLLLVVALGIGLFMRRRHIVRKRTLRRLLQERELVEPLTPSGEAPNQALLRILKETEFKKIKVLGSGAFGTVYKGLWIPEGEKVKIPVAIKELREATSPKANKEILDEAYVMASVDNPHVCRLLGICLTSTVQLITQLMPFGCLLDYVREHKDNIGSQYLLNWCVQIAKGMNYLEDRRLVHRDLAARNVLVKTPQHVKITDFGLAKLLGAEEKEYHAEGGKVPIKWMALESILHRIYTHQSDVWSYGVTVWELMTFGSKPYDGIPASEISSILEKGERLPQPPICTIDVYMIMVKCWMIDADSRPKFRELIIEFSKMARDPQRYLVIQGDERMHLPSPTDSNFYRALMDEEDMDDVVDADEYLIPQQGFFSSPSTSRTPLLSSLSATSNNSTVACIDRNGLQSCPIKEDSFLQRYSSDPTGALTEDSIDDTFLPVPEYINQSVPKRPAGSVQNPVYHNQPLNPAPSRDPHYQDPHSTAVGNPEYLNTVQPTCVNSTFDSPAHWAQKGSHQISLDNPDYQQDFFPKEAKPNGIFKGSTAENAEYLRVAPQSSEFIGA
Method in brief: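 EGFR WT was used at 0.1 nM final in 50 mM HEPES pH 7.0, 0.02% NaN3, 0.01% BSA, 0.1 mM orthovanadate, 10 mM MgCl2, 2.5 mM DTT, 6.25 nM SEB. It was preincubated with compound for 2 h. Biotin-peptide (1.4 μM) and ATP (20 μM) were then added for 30 min at RT. Read-out was HTRF/TR-FRET (Ex 320, Em 615/665 nm) with a sigmoidal curve fit.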

[15] = test system: Mus musculus; assay: Protection against C57BL/6 mouse model of caerulein-induced acute pancreatitis at 20 mg/kg, po pretreated twice daily for 6 days followed by caerulein-challenge at 1 hr interval for 8 hrs and measured 1 hr post-last caerulein-challenge by H and E staining-based histological analysis
[16] = Cmax in C57BL/6 mouse at 10 mg/kg, po by LC-MS/MS analysis; type: ADME, organism-based; set-up: dose 10 mg/kg, route oral; settings: in vivo; method in brief: as §1
[17] = test system: Mus musculus; assay: In vivo inhibition of CatC in po dosed C57BL/6 mouse bone marrow administered twice daily for 6 days using Gly-Phe-AFC as substrate measured up to 90 mins by fluorescence assay; type: functional, organism-based; method in brief: as §2

C=CC(=O)Nc1cc(Oc2nc(Nc3ccc(N4CCN(C)CC4)cc3OC)ccc2N2CCCCC2)ccc1C
AUC(0-inf) [1]: 1240 ng·h/mL
inhibition in vivo at 20 mg/kg [2]: 80%
inhibition [3]: Dose-dependent effect
bioavailability [4]: 20.3%
IC50 [5]: > 10 µM
microsomal CLint [6]: 1.8 µL/min/mg
Cmax [7]: 766 ng/mL
microsomal CLint [8]: 6.3 µL/min/mg
IC50 [9]: 3 to 10 µM
half-life [10]: 1.62 h
Activity [11]: Non-Toxic
inhibition [12]: Dose-dependent effect
half-life [13]: 3.06 h
inhibition [14]: inactive
Activity [15]: Active
Cmax [16]: 184 ng/mL
inhibition [17]: Dose-dependent effect
